This is a sample that favours compounds with a hit; in the whole collection about 2% have one here.
STAT3 act: IL-6 driven STAT3 reporter potentiators, primary screen, U3A cells, luciferase, luminescence, MLSCN library. 0.91% of 190,000 active. activation (% of control), % at 5.6 µM. AID 871, 2007. IL-6 STAT3-luciferase reporter; 100% = signal with IL-6 EC80 alone;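 active means activation above the screen-wide mean of compound activation plus 3 SD, cut at about 130% in these data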
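Test system: Human STAT1-deficient U3A cells with stable STAT3-luciferase reporter | Also added: Interleukin-6, 33 ng/mL | Timing: Compound pre-incubation 1 h before IL-6, then 6 h stimulation at 37 °C | Technique: Luciferase reporter luminescence | Read-out: Percent of IL-6-only median luminescence | Benchmarks: IL-6-only wells as 100% reference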
STAT1 blocker: STAT1 signaling inhibitors, primary screen, cell-based, HTS, luciferase reporter; NIH 3T3 STAT1-luciferase reporter, IFN-gamma, luminescence; inhibition, % at 5.5 µM; 0.35% of 200,000 active; AID 920, 2007;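 active means inhibition above a set limit, the mean inhibition across all tested compounds plus 3 SD, cut at about 34% in these data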
HSP90 refold inh: HSP90 inhibitors, primary screen, cell lysate, luminescence; 0.91% of 290,000 active; inhibition, % at 5.6 µM; Rabbit reticulocyte lysate, luciferase refolding luminescence, 3 h; Heat shock protein HSP 90 (rabbit reticulocyte lysate; luciferase refolding);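 active means inhibition above the screen-wide mean plus 3 SD, computed separately per campaign, cut at about 16% in these data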;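 further: inhibitors lower the luminescence because luciferase stays unfolded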
STAT3 inh-1: IL-6 driven STAT3 reporter inhibitors, primary screen, U3A cells, luciferase, luminescence, MLSCN library | inhibition, % at 5.5 µM | AID 862, 2007 | IL-6 STAT3-luciferase reporter; host cell line lacks STAT1 | 0.89% of 190,000 active;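 active means inhibition above the mean inhibition across all screened compounds plus 3 SD, cut at about 44% in these data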
STAT3 inh-2: STAT3 reporter inhibitors, retest of hits, confirmation, U3A cells, luciferase, luminescence | shares compounds with STAT3 inh-1 | IL-6 STAT3 luciferase reporter; cell line lacks STAT1 | inhibition, % at 5.7 µM | 45% of 1,200 active;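 active means inhibition above the hit cutoff computed for the primary STAT3 screen, cut at about 44% in these data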
NFkB inh 2: NF-kB reporter inhibitors in human cells, confirmation, counter-screen for STAT3 inhibitor project, cell-based, HEK293T, luciferase, TNF-alpha stimulus | 36% of 1,200 active | inhibition, % at 5.7 µM | shares compounds with STAT3 inh-1 | TNF-alpha induced;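 active means inhibition above the mean of solvent-only control wells plus 3 SD, cutoff set per campaign, cut at about 13% in these data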
STAT1 inh 2: STAT1 reporter inhibitors, IFN-gamma induced, confirmation, counter-screen for STAT3 inhibitor project, cell-based, NIH 3T3, luciferase luminescence. 27% of 1,200 active. shares compounds with STAT3 inh-1. inhibition, % at 5.7 µM. NIH 3T3 STAT1-luciferase reporter;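 active means inhibition above the mean plus 3 SD of solvent-only control wells, limit set per screening run, cut at about 16% in these data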
A number is an active result; 0 = inactive; - = not tested or not shown.

SMILES	STAT3 act	STAT1 blocker	HSP90 refold inh	STAT3 inh-1	STAT3 inh-2	NFkB inh 2	STAT1 inh 2
O=C(Nc1ccc2c(c1)OCCO2)c1ccccc1F	0	0	0	52.3	0	0	0
Clc1c(CSc2nc3ccccc3o2)nc2sccn12	0	0	0	0	-	-	-
CCCc1ccc(-c2cc(C(=O)N/N=C/c3ccc([N+](=O)[O-])o3)c3ccccc3n2)cc1	0	0	0	48	0	0	0
CCC(C)Nc1nc(C)nc2c1oc1ccccc12 (configuration not stated)	-	-	0	-	-	-	-
NC(=O)c1ccccc1N/C=C/C(=O)c1ccc(Cl)cc1Cl	0	0	0	62	0	0	0
Cc1nc(CN(C)C(=O)c2cc(COc3ccc4ncccc4c3)on2)cs1	0	0	0	71	62	19	24
Fc1cccc(/C=N/Nc2ccc3ccccc3n2)c1	0	0	0	60	0	0	0
Cc1cc(C(=O)Cn2nc(C(=O)O)c3ccccc3c2=O)c(C)n1CCc1ccc(F)cc1	-	-	0	-	-	-	-
COc1ccc(Nc2nc(N3CCCCC3)c3ccccc3n2)cc1	0	0	0	47	49	0	27
COC(=O)c1nn(-c2ccc(-c3ccccc3)cc2)cc1O	0	0	0	74	0	0	0
CCC(C)C(=O)Nc1nnc(CCc2ccccc2)s1 (configuration not stated)	-	-	0	-	-	-	-
O=C(NCc1cccnc1)c1ccc(-c2cc3ccccc3oc2=O)cc1	0	0	0	45.5	0	0	0
Cc1ccc(C)c(NC(=O)c2nc(Cl)ccc2Cl)c1	0	0	0	0	-	-	-
CNc1nc2cc([N+](=O)[O-])c([N+](=O)[O-])cc2nc1NC	0	0	0	71.6	64.8	28.4	20.4
O=C1c2ccccc2-c2nnc(-c3ccccc3)cc21	0	0	0	52	55	33	16
Cc1cc(OC(=O)c2cccc(Cl)c2)c([N+](=O)[O-])c(=O)[nH]1	-	-	0	-	-	-	-
C=CCn1c(O)c(N=NC(=O)CNC(=O)Cc2ccccc2)c2ccccc21	-	-	0	-	-	-	-
Cc1ccccc1Cn1c(=O)n(C)c(=O)c2sccc21	-	-	0	-	-	-	-
O=C1C=C(N2CCOCC2)c2ccccc2C1=O	-	-	0	-	-	-	-
CC(=O)c1ccc(NC(=O)CCCN2C(=O)COc3ccc(C)cc32)cc1	-	-	0	-	-	-	-
Cc1cc(C(=O)OCC(=O)Nc2cccc(S(=O)(=O)N(C)C)c2)c2ccccc2n1	0	0	0	47	0	0	0
C=CCN=C1NN=C(c2cc(C)n(CC=C)c2C)CS1	0	0	0	73.5	49.5	26.4	0
Cc1nc(NC(=O)/C=C/c2ccco2)sc1C	0	0	0	44.9	0	0	0
C[C@@H](NC(=O)[C@@H]1Cc2ccccc2CN1C(=O)OC(C)(C)C)C(=O)NCC1CCCO1 (some centres not stated)	-	-	0	-	-	-	-
Cc1csc(NC(=O)Cc2nn(C)c(=O)c3ccccc23)n1	0	0	0	54	60	18	21
SMILES	STAT3 act	STAT1 blocker	HSP90 refold inh	STAT3 inh-1	STAT3 inh-2	NFkB inh 2	STAT1 inh 2
CC(=O)NC(Cc1c[nH]c2ccccc12)C(=O)OCC(=O)N1CCCCCC1 (configuration not stated)	0	0	0	0	-	-	-
Cc1nc2ccccc2c(=O)n1/N=C/c1c(O)ccc2ccccc12	0	0	0	0	-	-	-
Cc1nc(SCC(=O)Nc2c(C)nn(C)c2C)c2cnn(-c3ccccc3)c2n1	0	0	0	44	0	0	0
CCNC(=O)NC(=O)C(C)OC(=O)CCCSc1nc2ccccc2s1 (configuration not stated)	0	0	0	0	-	-	-
Cc1nn(-c2ccccc2)c2sc(C(=O)O)cc12	0	0	0	0	-	-	-
Cc1ccc(SCc2cn3ccccc3n2)cc1	-	-	0	-	-	-	-
CCN1CCN(C(=O)c2cc(COc3ccc4ncccc4c3)on2)CC1	0	0	0	45	0	0	18
CC1CCC2(CC1)NC(=O)N(Cc1cc(=O)n3ccsc3n1)C2=O (configuration not stated)	-	-	0	-	-	-	-
CC(C)Oc1ccc(C(=O)Nc2nnc(SCC(=O)N3CCOCC3)s2)cc1	0	0	16.1	70.2	74.2	56.9	49.9
O=C(CSCCO)Nc1ccc(C23CC4CC(CC(C4)C2)C3)cc1	0	0	0	43.9	0	22.3	0
c1ccc2c(c1)OCC(CNc1ncnc3sccc13)O2 (configuration not stated)	0	0	0	84.1	86.9	32.3	19.8
Cc1ccccc1OC(C)C(=O)N1CCN(c2ccccn2)CC1 (configuration not stated)	-	-	0	-	-	-	-
Cc1ccc(C(=O)Nc2nnc(SCC(=O)N3CCCc4ccccc43)s2)cc1	0	0	0	62.3	71.0	55.8	49.2
Cc1cc(C)nc(SCC(=O)Nc2ccc(N3CCOCC3)c(Cl)c2)n1	0	0	0	45	51	0	24
O=C(Nc1ccc(SC(F)(F)F)cc1)c1ccccn1	0	0	0	62	0	0	0
CCOc1ccc(-n2c(-c3ccccc3)c[n+]3c2CCCCC3)cc1	0	0	0	74.5	76.4	0	24.5
NC(=O)C1CCN(c2ccc(S(=O)(=O)N3CCC(Cc4ccccc4)CC3)cn2)CC1	0	0	0	64	55	0	0
O=C(c1cc(COc2c(F)cccc2F)on1)N(Cc1ccccc1)CC1CC1	-	-	0	-	-	-	-
Cc1c(C(=O)Nc2cccc([N+](=O)[O-])c2)csc1-c1ccccc1	0	0	0	0	-	-	-
COC(=O)c1ccc(CNC(=O)C23CC4CC(CC(C4)C2)C3)cc1	-	-	0	-	-	-	-
O=C(O)c1cc(N=Nc2c(O)ccc3ccccc23)cc(C(=O)O)c1	0	0	0	0	-	-	-
COC(=O)CNC(c1ccccc1)c1cc(Br)ccc1N (configuration not stated)	-	-	0	-	-	-	-
O=C(Nc1cccnc1Cl)c1ccc2c(Cl)c3c(nc2c1)CCC3	0	0	0	56.3	0	0	0
NC(=O)c1ccsc1NC(=O)COC(=O)Cc1ccsc1	0	0	0	0	-	-	-
Cc1ccc(NC(=O)c2sc3ccccc3c2Cl)nc1	0	0	0	49	0	0	0
Clc1c(CSc2nc3ccccc3o2)nc2ccccn12	0	0	0	45	0	0	0
Cc1ccc2c(C)nc(Nc3nc(CSc4nc5ccccc5[nH]4)cc(=O)[nH]3)nc2c1	0	0	0	53	45	0	0
O=C(CN1CCC(c2nc3ccccc3s2)CC1)NCc1cccs1	0	0	0	46	0	0	0
CCC(C)C(NC(=O)/C(=C\c1ccccc1)NC(=O)c1ccc(OC)cc1)C(=O)O (configuration not stated)	0	0	0	0	-	-	-
